This is an account of results in ChEMBL document CHEMBL4145669 (J Med Chem, 2018).

In general, EC50 refers to the concentration at which the effect is half-maximal. High values mean lower potency in that assay, low ones higher potency in that assay.

Square brackets hold non-standard residues; d marks the D form. Peptide text beside a SMILES is read from it. hPhe = N[C@@H](CCc1ccccc1)C(=O)O; Nle = CCCC[C@H](N)C(=O)O; Dap = NC[C@H](N)C(=O)O Where only a bound is given, the exact number is not on record here.

One assay deals with Melanocortin receptor 4 (Mus musculus, UniProt P56450). The assay is described as follows: Antagonist activity at mouse MC4R expressed in HEK293 cells assessed as reduction in NDP-MSH-induced response incubated for 2 hrs by AlphaScreen cAMP assay based Schild analysis. It counts as functional, cell-based. The note with it: read-out: pA2 (converted). (In Alpha technology, singlet oxygen from a donor bead excites a nearby acceptor bead.)

Assay [1] has as its target Melanocortin receptor 5 (Mus musculus) (UniProt P41149). The assay is described as follows: Inverse agonist activity at mouse MC5R expressed in HEK293 cells at 100 uM incubated for 2 hrs by AlphaScreen cAMP assay. It counts as functional, cell-based. Put shortly: (§1)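 In the mouse MC5R HEK293 stable line, cells in IBMX-containing stimulation buffer with anti-cAMP acceptor beads were exposed to compound at up to 100 μM for 2 h at room temperature in the dark. Donor beads/biotinylated cAMP were then added for 2 h before AlphaScreen reading. Signal was normalized to basal response to give a percent difference from basal. Duplicate wells, ≥3 independent experiments.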

Assay [2] deals with Melanocyte-stimulating hormone receptor (Mus musculus, UniProt Q01727). The assay is described as follows: Agonist activity at mouse MC1R expressed in HEK293 cells incubated for 2 hrs by AlphaScreen cAMP assay. The format is functional, cell-based. Put shortly:
(§2)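 HEK293 cells stably expressing mouse MC1R, about 90% confluent, were detached with Versene and suspended at 10,000 cells/μL in stimulation buffer (HBSS, 0.5 mM IBMX, 5 mM HEPES, 0.1% BSA, pH 7.4) with anti-cAMP acceptor beads. Compound was added for 2 h at room temperature in the dark, then donor beads/biotinylated cAMP in lysis buffer for 2 h, followed by AlphaScreen read. Doses went up to 100 μM in duplicate wells, ≥3 experiments. EC50 came from nonlinear regression, with efficacy as a percent of NDP-MSH.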

Assay [3] deals with Melanocyte-stimulating hormone receptor (Mus musculus) (UniProt Q01727). Nature of the assay: Agonist activity at mouse MC1R expressed in HEK293 cells at 100 uM incubated for 2 hrs by AlphaScreen cAMP assay relative to NDP-MSH. The format is functional, cell-based. In short, it runs like this:
as §2

The target of assay [4] is Melanocortin receptor 4 (Mus musculus) (UniProt P56450). The assay is described as follows: Agonist activity at mouse MC4R expressed in HEK293 cells at 100 uM incubated for 2 hrs by AlphaScreen cAMP assay relative to untreated control. It counts as functional, cell-based.
A further assay is filed under the species Mus musculus. Nature of the assay: Selectivity index, ratio of pA2 for antagonist activity at mouse MC3R expressed in HEK293 cells to pA2 for antagonist activity at mouse MC4R expressed in HEK293 cells. It counts as cell-based.
The target of assay [5] is Melanocortin receptor 3 (Mus musculus) (UniProt P33033). The assay is described as follows: Agonist activity at mouse MC3R expressed in HEK293 cells at 100 uM incubated for 2 hrs by AlphaScreen cAMP assay relative to untreated control. It counts as functional, cell-based.
Another assay addresses Melanocortin receptor 5 (Mus musculus, UniProt P41149). The assay is described as follows: Inverse agonist activity at mouse MC5R expressed in HEK293 cells incubated for 2 hrs by AlphaScreen cAMP assay. It counts as functional, cell-based. Put shortly: as §1
Another assay deals with Melanocortin receptor 3 (Mus musculus, UniProt P33033). The assay is described as follows: Antagonist activity at mouse MC3R expressed in HEK293 cells assessed as reduction in NDP-MSH-induced response incubated for 2 hrs by AlphaScreen cAMP assay based Schild analysis. The format is functional, cell-based. The settings on record: read-out: pA2 (converted).
Sequence of Melanocortin receptor 3 (P33033 whole entry): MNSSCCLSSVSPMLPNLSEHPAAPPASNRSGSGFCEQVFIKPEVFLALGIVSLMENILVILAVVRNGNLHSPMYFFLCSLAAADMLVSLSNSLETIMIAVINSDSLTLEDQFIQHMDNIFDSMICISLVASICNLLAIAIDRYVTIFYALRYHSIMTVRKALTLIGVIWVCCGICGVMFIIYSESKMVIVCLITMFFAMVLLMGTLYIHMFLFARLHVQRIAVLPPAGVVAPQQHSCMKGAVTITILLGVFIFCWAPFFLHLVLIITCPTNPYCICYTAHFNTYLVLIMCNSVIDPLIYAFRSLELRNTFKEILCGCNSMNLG

Sequence of Melanocortin receptor 3 (Mus musculus) (P33033 whole entry): as above
Sequence of Melanocortin receptor 5 (P41149 whole entry): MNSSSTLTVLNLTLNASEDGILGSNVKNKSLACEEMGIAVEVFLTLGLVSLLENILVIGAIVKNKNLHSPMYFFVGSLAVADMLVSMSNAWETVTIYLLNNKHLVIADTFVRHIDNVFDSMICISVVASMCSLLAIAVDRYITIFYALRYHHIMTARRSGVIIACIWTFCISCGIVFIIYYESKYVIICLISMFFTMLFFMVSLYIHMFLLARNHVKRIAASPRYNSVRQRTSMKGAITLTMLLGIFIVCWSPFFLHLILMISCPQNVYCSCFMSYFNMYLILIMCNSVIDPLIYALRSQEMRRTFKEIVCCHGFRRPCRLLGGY
Sequence of Melanocortin receptor 5 (Mus musculus) (P41149 whole entry): as above
Sequence of Melanocyte-stimulating hormone receptor (Q01727 whole entry): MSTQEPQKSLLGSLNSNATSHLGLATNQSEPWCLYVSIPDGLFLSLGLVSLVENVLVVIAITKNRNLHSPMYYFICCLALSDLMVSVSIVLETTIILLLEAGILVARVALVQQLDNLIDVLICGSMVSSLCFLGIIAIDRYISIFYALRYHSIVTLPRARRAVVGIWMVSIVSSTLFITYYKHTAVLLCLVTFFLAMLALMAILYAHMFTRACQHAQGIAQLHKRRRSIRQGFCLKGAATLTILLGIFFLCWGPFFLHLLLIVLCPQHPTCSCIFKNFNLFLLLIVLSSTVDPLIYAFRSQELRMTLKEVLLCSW
Sequence of Melanocyte-stimulating hormone receptor (Mus musculus) (Q01727 whole entry, looked up): as the sequence (Q01727 whole entry) above
Sequence of Melanocortin receptor 4 (Mus musculus) (P56450 whole entry): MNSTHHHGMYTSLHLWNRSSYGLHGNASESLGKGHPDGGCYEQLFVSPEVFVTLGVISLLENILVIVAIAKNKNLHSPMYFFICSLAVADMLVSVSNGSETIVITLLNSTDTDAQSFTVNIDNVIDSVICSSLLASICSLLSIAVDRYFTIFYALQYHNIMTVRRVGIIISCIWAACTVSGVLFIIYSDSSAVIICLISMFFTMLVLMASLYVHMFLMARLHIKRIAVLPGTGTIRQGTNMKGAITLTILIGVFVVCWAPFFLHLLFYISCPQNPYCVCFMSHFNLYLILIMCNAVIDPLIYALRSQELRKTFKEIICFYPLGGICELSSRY
Sequence of Melanocortin receptor 4 (P56450 whole entry): as above

`N=C(N)NCCC[C@@H]1NC(=O)[C@H](Cc2ccccc2)NC(=O)[C@H](Cc2ccccc2)NC(=O)[C@H](CCCNC(=N)N)NC(=O)[C@@H]2CCCN2C(=O)[C@H]2CCCN2C(=O)[C@H](Cc2ccccc2)NC(=O)[C@H](CO)NC1=O`: the Kb at Melanocortin receptor 4 was 1 nM; on Melanocortin receptor 3 it was 79.4 nM. The Activity in assay [1], in [3], in [4] and in assay [5] was less than 20% in each case. Besides, the EC50 (in [2]; on Melanocortin receptor 5) was greater than 100000 nM in each case. Moreover, in the assay filed under Mus musculus, the Ratio was determined as 79.

As for `CCCC[C@@H]1NC(=O)[C@H](C)NC(=O)[C@H](CN)NC(=O)[C@H](Cc2ccccc2)NC(=O)[C@H](Cc2ccccc2)NC(=O)[C@H](CCCNC(=N)N)NC(=O)[C@@H]2CCCN2C(=O)[C@H]2CCCN2C1=O`, the Kb at Melanocortin receptor 4 was 1 nM; at Melanocortin receptor 3 it was 79.4 nM. The Activity in [1], in [4] and in assay [5] was less than 20% each time. The EC50 in assay [2] is 190 nM; at Melanocortin receptor 5 it was greater than 100000 nM. For the same compound, the Ratio in the assay filed under Mus musculus was 79.

As to `CCCC[C@@H]1NC(=O)[C@H](C)NC(=O)[C@H](CC(N)=O)NC(=O)[C@H](CCc2ccccc2)NC(=O)[C@H](Cc2ccccc2)NC(=O)[C@H](CCCNC(=N)N)NC(=O)[C@@H]2CCCN2C(=O)[C@H]2CCCN2C1=O`, the values for the Kb at Melanocortin receptor 4 and on Melanocortin receptor 3 were 2.51 nM and 631 nM, respectively. The Activity in assay [1], in assay [3], in assay [4] and in assay [5] was less than 20% in each case. The EC50 (in [2]; at Melanocortin receptor 5) was greater than 100000 nM throughout. The Ratio in the assay listed under Mus musculus is 250.

For the compound `N=C(N)NCCC[C@@H]1NC(=O)[C@@H]2CCCN2C(=O)[C@H]2CCCN2C(=O)[C@H](Cc2ccccc2)NC(=O)[C@H](CO)NC(=O)[C@H](CN)NC(=O)[C@H](CCc2ccccc2)NC(=O)[C@H](Cc2ccccc2)NC1=O`, the figures for the Kb on Melanocortin receptor 4 and at Melanocortin receptor 3 were 0.631 nM and 63.1 nM, respectively. The Activity in assay [1] was less than 20%; in assay [3] it was 40%; in assay [4] it was less than 20%; in assay [5] it was less than 20%. The Ratio in the assay filed under Mus musculus turned out to be 120. Also, the EC50 at Melanocortin receptor 5 is greater than 100000 nM.

As for `N=C(N)NCCC[C@@H]1NC(=O)[C@@H]2CCCN2C(=O)[C@H]2CCCN2C(=O)[C@H](Cc2ccccc2)NC(=O)[C@H](CO)NC(=O)[C@H](CC(N)=O)NC(=O)[C@H](CCc2ccccc2)NC(=O)[C@H](Cc2ccccc2)NC1=O`, the Kb on Melanocortin receptor 4 was 2.51 nM; on Melanocortin receptor 3, 316 nM. Moreover, the Activity was less than 20% in assay [1], 40% in assay [3], less than 20% in assay [4] and less than 20% in [5]. Further, the Ratio in the assay filed under Mus musculus turned out to be 130. The same compound yielded an EC50 on Melanocortin receptor 5 greater than 100000 nM.

As to `CCCC[C@@H]1NC(=O)[C@H](C)NC(=O)[C@H](CCCNC(=N)N)NC(=O)[C@H](Cc2ccccc2)NC(=O)[C@H](Cc2ccccc2)NC(=O)[C@H](CCCNC(=N)N)NC(=O)[C@@H]2CCCN2C(=O)[C@H]2CCCN2C1=O` (cyclo(RFFRA[Nle][dP]P)), the Kb is 0.794 nM on Melanocortin receptor 4 and 31.6 nM at Melanocortin receptor 3. The Activity in assay [1], in assay [3], in assay [4] and in [5] was less than 20% in each case. For the same compound, the EC50 (in assay [2]; on Melanocortin receptor 5) was greater than 100000 nM each time. In addition, the Ratio in the assay filed under Mus musculus is 46.

On to `CCCC[C@@H]1NC(=O)[C@H](CO)NC(=O)[C@H](CCCNC(=N)N)NC(=O)[C@H](Cc2ccccc2)NC(=O)[C@H](Cc2ccccc2)NC(=O)[C@H](CCCNC(=N)N)NC(=O)[C@@H]2CCCN2C(=O)[C@H]2CCCN2C1=O` (cyclo(RFFRS[Nle][dP]P)), for which the Kb on Melanocortin receptor 4 is 0.251 nM; at Melanocortin receptor 3 it was 79.4 nM. In addition, the Activity in [1], in assay [3], in assay [4] and in assay [5] was less than 20% each time. Besides, the EC50 (in assay [2]; on Melanocortin receptor 5) was greater than 100000 nM throughout. Besides, the Ratio in the assay filed under Mus musculus was found to be 320.

In the case of `CCCC[C@@H]1NC(=O)[C@H](CO)NC(=O)[C@H](CN)NC(=O)[C@H](Cc2ccccc2)NC(=O)[C@H](Cc2ccccc2)NC(=O)[C@H](CCCNC(=N)N)NC(=O)[C@@H]2CCCN2C(=O)[C@H]2CCCN2C1=O` (cyclo(RFF[Dap]S[Nle][dP]P)), the Kb at Melanocortin receptor 4 was 0.794 nM; at Melanocortin receptor 3 it was 316 nM. Also, the Activity in assay [1], in assay [3], in assay [4] and in assay [5] was less than 20% throughout. Also, the EC50 (in assay [2]; at Melanocortin receptor 5) was greater than 100000 nM throughout. For the same compound, in the assay filed under Mus musculus, the Ratio amounted to 430.

For `C[C@@H]1NC(=O)[C@H](CCCNC(=N)N)NC(=O)[C@H](CCc2ccccc2)NC(=O)[C@H](Cc2ccccc2)NC(=O)[C@H](CCCNC(=N)N)NC(=O)[C@@H]2CCCN2C(=O)[C@H]2CCCN2C(=O)[C@H](Cc2ccccc2)NC1=O` (cyclo(RF[hPhe]RAF[dP]P)), the Kb is 1.26 nM on Melanocortin receptor 4 and 10 nM on Melanocortin receptor 3. In addition, the Activity in assay [1] was less than 20%; in assay [3], 25%; in [4] it was less than 20%; in [5] it was less than 20%. The Ratio in the assay filed under Mus musculus is 8. In addition, the EC50 at Melanocortin receptor 5 is greater than 100000 nM.

As for `CCCC[C@@H]1NC(=O)[C@H](C)NC(=O)[C@H](CCCNC(=N)N)NC(=O)[C@H](CCc2ccccc2)NC(=O)[C@H](Cc2ccccc2)NC(=O)[C@H](CCCNC(=N)N)NC(=O)[C@@H]2CCCN2C(=O)[C@H]2CCCN2C1=O` (cyclo(RF[hPhe]RA[Nle][dP]P)), the results for the Kb at Melanocortin receptor 4 and on Melanocortin receptor 3 were 1.58 nM and 31.6 nM, respectively. The Activity in assay [1], in assay [3], in assay [4] and in [5] was less than 20% in each case. Also, the EC50 (in assay [2]; at Melanocortin receptor 5) was greater than 100000 nM in each case. Further, in the assay listed under Mus musculus, the Ratio worked out at 19.

Regarding `N=C(N)NCCC[C@@H]1NC(=O)[C@H](CCc2ccccc2)NC(=O)[C@H](Cc2ccccc2)NC(=O)[C@H](CCCNC(=N)N)NC(=O)[C@@H]2CCCN2C(=O)[C@H]2CCCN2C(=O)[C@H](Cc2ccccc2)NC(=O)[C@H](CO)NC1=O` (cyclo(RF[hPhe]RSF[dP]P)), the Kb is 1.58 nM on Melanocortin receptor 4 and 20 nM at Melanocortin receptor 3. The Activity is less than 20% in [1], 30% in assay [3], less than 20% in assay [4] and less than 20% in assay [5]. The Ratio in the assay listed under Mus musculus worked out at 13. In addition, the EC50 on Melanocortin receptor 5 is greater than 100000 nM.

With `CCCC[C@@H]1NC(=O)[C@H](CO)NC(=O)[C@H](CCCNC(=N)N)NC(=O)[C@H](CCc2ccccc2)NC(=O)[C@H](Cc2ccccc2)NC(=O)[C@H](CCCNC(=N)N)NC(=O)[C@@H]2CCCN2C(=O)[C@H]2CCCN2C1=O` (cyclo(RF[hPhe]RS[Nle][dP]P)), the Kb at Melanocortin receptor 4 was 0.316 nM; on Melanocortin receptor 3 it was 12.6 nM. Besides, the Activity in [1], in [4] and in [5] was less than 20% each time. Moreover, the EC50 is 400 nM in [2] and greater than 100000 nM on Melanocortin receptor 5. Further, the Ratio in the assay listed under Mus musculus turned out to be 37.
